Assay results taken from ChEMBL document CHEMBL4346734, “Modification of the 4-phenylbutyl side chain of potent 3-benzazepine-based GluN2B receptor antagonists” (Bioorg Med Chem, 2019).

Key:
[1] = biological target: Sigma non-opioid intracellular receptor 1 (Cavia porcellus) (UniProt Q60492); assay: Displacement of [3H]-(+)pentazocine from sigma-1 receptor in guinea pig brain membranes after 120 mins by scintillation counting method relative to control; assay type: cell membranes; design: concentration or dose not given beside the values
Sigma non-opioid intracellular receptor 1 (Cavia porcellus), sequence (Q60492 whole entry): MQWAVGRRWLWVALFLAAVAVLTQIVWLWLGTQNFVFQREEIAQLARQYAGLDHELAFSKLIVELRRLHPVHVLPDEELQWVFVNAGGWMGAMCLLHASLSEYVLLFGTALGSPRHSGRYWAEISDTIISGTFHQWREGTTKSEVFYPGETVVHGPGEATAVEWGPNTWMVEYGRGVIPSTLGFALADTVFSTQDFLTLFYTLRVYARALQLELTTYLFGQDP

[2] = Displacement of [3H]-(+)-MK-801 from NMDA PCP binding site in pig brain cortex membrane at 1 uM incubated for 120 mins by scintillation counting method relative to control; assay type: cell membranes
[3] = biological target: Glutamate receptor ionotropic, NMDA 2B (Homo sapiens) (UniProt Q13224); assay: Displacement of [3H]ifenprodil from human GluN2B expressed in mouse L(tk-) cell membranes at 1 uM incubated for 120 mins by scintillation counting method relative to control
Glutamate receptor ionotropic, NMDA 2B (Homo sapiens), sequence (Q13224 27-1484 limits assumed): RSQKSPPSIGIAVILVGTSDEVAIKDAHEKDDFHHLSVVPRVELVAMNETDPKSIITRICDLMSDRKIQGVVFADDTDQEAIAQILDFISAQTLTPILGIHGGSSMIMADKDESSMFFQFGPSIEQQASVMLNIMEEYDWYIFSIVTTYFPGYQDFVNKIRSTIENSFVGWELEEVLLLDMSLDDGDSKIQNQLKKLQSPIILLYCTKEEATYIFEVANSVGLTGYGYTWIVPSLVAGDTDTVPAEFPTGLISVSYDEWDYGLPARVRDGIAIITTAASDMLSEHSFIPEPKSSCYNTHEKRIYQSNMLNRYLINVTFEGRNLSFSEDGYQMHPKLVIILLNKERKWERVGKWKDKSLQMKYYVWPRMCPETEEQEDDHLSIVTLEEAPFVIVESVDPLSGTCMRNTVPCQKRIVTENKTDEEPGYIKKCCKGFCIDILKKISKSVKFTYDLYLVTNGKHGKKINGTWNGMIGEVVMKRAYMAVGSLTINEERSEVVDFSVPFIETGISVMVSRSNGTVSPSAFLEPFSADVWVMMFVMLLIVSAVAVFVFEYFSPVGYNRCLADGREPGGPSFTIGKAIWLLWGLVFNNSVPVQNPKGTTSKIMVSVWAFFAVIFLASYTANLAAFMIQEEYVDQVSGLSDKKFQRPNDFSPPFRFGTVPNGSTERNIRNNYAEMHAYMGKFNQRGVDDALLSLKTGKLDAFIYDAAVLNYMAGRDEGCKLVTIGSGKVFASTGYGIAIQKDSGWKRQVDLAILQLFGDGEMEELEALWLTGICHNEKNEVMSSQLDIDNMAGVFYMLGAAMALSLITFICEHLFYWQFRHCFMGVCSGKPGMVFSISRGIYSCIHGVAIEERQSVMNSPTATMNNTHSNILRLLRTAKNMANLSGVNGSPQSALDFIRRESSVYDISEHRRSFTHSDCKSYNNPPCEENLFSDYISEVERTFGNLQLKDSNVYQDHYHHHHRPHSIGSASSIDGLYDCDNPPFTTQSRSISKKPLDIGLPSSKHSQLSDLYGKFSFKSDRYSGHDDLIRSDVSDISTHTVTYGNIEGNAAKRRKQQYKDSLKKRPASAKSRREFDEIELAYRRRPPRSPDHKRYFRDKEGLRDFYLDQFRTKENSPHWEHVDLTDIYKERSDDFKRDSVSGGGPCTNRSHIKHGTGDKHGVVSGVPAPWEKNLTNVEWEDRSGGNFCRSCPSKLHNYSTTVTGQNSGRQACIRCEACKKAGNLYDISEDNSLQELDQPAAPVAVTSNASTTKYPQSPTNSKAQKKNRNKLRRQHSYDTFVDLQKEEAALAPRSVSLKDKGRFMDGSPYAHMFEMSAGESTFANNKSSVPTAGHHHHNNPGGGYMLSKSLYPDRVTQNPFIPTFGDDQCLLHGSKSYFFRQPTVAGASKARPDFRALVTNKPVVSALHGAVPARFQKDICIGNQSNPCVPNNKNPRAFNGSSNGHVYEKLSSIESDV
Outline: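 Competition binding with [³H]ifenprodil on membranes of mouse fibroblast L(tk-) cells stably transfected with dexamethasone-inducible vectors for human GluN1a and human GluN2B; inhibition (%) of radioligand binding recorded at 1 μM test compound.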

[4] = biological target: T1, Sigma intracellular receptor 2 (Rattus norvegicus) (UniProt Q5U3Y7); assay: Displacement of [3H]-Di-o-tolylguanidine from sigma-2 receptor in rat liver membranes after 120 mins by scintillation counting method relative to control; assay type: cell membranes; design: concentration or dose not given beside the values
T1 sequence (whole entry): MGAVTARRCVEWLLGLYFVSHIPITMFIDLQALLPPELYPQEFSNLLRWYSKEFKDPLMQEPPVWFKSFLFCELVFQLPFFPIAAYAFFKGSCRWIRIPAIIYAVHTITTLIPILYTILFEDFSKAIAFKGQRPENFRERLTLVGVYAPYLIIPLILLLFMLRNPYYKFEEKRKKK

[5] = biological target: T2, Sigma intracellular receptor 2 (Rattus norvegicus, UniProt Q5U3Y7); assay: Displacement of [3H]-Di-o-tolylguanidine from sigma-2 receptor in rat liver membranes after 120 mins by scintillation counting method; assay type: cell membranes
T2 sequence (Q5U3Y7 whole entry): T1 sequence (whole entry)

[6] = biological target: T3, Sigma non-opioid intracellular receptor 1 (Cavia porcellus, UniProt Q60492); assay: Displacement of [3H]-(+)pentazocine from sigma-1 receptor in guinea pig brain membranes after 120 mins by scintillation counting method; assay type: cell membranes
T3 sequence (Q60492 whole entry): as the sequence (Q60492 whole entry) above

Cavia porcellus = organism: Cavia porcellus; assay: Displacement of [3H]-(+)-MK-801 from NMDA PCP binding site in pig brain cortex membrane at 1 uM incubated for 150 mins by scintillation counting method relative to control; assay type: cell membranes
[7] = biological target: T3, Sigma non-opioid intracellular receptor 1; assay: Displacement of [3H]-(+)pentazocine from sigma-1 receptor in guinea pig brain membranes after 180 mins by scintillation counting method; assay type: cell membranes
[8] = biological target: T2, Sigma intracellular receptor 2; assay: Displacement of [3H]-Di-o-tolylguanidine from sigma-2 receptor in rat liver membranes after 180 mins by scintillation counting method; assay type: cell membranes
[9] = biological target: Glutamate receptor ionotropic, NMDA 2B (Homo sapiens, UniProt Q05586+Q13224); assay: Displacement of [3H]ifenprodil from human GluN2B expressed in mouse L(tk-) cell membranes co-expressing GluN1a incubated for 120 mins by scintillation counting method
Glutamate receptor ionotropic, NMDA 2B, sequence (Q13224 whole entry, one chain of several): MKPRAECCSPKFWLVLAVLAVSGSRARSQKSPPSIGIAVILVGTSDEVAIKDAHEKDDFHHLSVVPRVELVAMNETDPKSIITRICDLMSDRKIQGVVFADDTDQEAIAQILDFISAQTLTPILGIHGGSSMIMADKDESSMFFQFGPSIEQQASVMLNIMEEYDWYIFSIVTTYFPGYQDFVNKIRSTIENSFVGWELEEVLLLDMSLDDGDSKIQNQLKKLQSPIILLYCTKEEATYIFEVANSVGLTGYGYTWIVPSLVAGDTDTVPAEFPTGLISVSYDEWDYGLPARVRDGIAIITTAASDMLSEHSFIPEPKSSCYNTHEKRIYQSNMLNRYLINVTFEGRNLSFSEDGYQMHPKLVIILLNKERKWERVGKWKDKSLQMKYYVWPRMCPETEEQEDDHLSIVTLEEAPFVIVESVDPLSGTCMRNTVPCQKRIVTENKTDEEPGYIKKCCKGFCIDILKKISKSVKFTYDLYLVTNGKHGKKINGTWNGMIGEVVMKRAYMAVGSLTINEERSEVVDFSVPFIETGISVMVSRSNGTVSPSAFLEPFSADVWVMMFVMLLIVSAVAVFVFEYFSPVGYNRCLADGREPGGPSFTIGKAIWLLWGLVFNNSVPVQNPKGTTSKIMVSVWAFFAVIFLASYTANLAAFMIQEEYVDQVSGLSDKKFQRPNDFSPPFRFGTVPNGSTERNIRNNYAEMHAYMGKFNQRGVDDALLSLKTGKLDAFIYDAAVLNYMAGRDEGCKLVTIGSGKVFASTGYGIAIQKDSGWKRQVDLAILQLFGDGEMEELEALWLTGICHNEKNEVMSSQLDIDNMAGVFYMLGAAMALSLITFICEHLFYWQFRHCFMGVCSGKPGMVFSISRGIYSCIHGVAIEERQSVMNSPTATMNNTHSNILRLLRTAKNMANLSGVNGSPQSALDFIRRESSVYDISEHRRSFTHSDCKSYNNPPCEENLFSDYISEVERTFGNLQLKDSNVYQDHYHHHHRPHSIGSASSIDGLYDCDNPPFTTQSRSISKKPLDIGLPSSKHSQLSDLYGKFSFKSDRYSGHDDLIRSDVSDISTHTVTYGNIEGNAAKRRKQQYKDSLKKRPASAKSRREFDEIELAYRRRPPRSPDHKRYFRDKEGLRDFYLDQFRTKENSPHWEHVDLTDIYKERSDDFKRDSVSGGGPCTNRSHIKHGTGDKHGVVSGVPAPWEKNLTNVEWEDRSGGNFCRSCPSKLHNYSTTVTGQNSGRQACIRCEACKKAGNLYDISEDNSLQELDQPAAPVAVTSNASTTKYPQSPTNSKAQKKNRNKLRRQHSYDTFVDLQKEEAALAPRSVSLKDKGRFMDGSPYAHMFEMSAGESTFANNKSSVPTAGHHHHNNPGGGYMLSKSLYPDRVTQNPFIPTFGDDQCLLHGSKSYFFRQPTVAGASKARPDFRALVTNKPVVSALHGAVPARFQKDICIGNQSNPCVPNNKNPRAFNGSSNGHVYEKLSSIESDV

inhibition [1]	inhibition [2]	inhibition [3]	inhibition [4]	Ki [5]	Ki [6]	inhibition (Cavia porcellus)	Ki [7]	Ki [8]	Ki [9]	Compound
0%	0%	0%	0%							COc1ccc2c(c1)CCN(CCC#Cc1nccs1)CC2O (centres undefined)
	0%	0%		397 nM	274 nM					COc1ccc2c(c1)CCN(CCCCc1cccnc1)CC2O (centres undefined)
21%	0%	13%	20%							COc1ccc2c(c1)CCN(CCC#Cc1cccs1)CC2O (centres undefined)
						25%	211 nM	96 nM		COc1ccc2c(c1)CCN(CCCCc1ccccc1)CC2O (centres undefined)
9%	0%	3%	23%							COc1ccc2c(c1)CCN(CCC#Cc1cccc(OCCF)c1)CC2O (centres undefined)
	0%	3%	12%		701 nM					COc1ccc2c(c1)CCN(CCC#Cc1ccc(OCCF)cc1)CC2O (centres undefined)
	9%			878 nM	164 nM				460 nM	COc1ccc2c(c1)CCN(CCCC#Cc1ccccc1)CC2O (centres undefined)
	0%			79 nM	705 nM				193 nM	Oc1ccc2c(c1)CCN(CCCCc1ccc(OCCF)cc1)CC2O (centres undefined)
	15%	18%	15%		565 nM					COc1ccc2c(c1)CCN(CCC#Cc1ccccc1)CC2O (centres undefined)
0%	0%	0%	12%							OC1CN(CCC#Cc2ccc(OCCF)cc2)CCc2cc(OCc3ccccc3)ccc21 (centres undefined)
	0%	20%		562 nM	340 nM					COc1ccc2c(c1)CCN(CCCCc1cccs1)CC2O (centres undefined)
5%	0%	1%	9%							COc1ccc2c(c1)CCN(CCC#Cc1cccnc1)CC2O (centres undefined)
	0%	19%		593 nM	715 nM					COc1ccc2c(c1)CCN(CCCCc1ccccc1OCCF)CC2O (centres undefined)
31%	4%	4%	22%							COc1ccc2c(c1)CCN(CCC#Cc1ccccc1OCCF)CC2O (centres undefined)
28%	0%	0%	0%							COc1ccc2c(c1)CCN(CCCCc1cn(CCF)nn1)CC2O (centres undefined)
